Test [1] can be described thus: Inhibition of human BCL-W deltaC23 C29S/A128E mutant by surface plasmon resonance assay. The essentials: (§1)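 Biacore solution competition. Protein (10 nM) preincubated 2 h with compound (12.5−0.0001 μM, 10-step half-log series) in HEPES running buffer pH 7.4 with EDTA and 0.005% Tween 20. Injected over a CM5 chip carrying wild-type or inert mBIM BH3 peptide. IC₅₀ by nonlinear curve fit. GST tag removed from BCL-XL and MCL-1 before use.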

Test [2] is described as follows: Inhibition of mouse A1 deltaC20 P10K/C113S mutant by surface plasmon resonance assay. In outline: as §1
On the technique in general: Surface plasmon resonance follows binding to a sensor surface in real time, without labels.

A short description of test [3]: Inhibition of GST tagged human/mouse chimeric MCL-1 by surface plasmon resonance assay.
Test [4] can be described thus: Inhibition of GST tagged human BCL-XL deltaC25 using biotin-DLRPEIRIAQELRIZIGDEFNETYTRR as substrate […] measured after 4 hrs by AlphaSCREEN assay.
Test [5] in a line: Inhibition of human BCL-2 deltaC22 by surface plasmon resonance assay. In outline:
as §1

The nature of test [6]: Inhibition of GST tagged human/mouse chimeric MCL-1 using biotin-DLRPEIRIAQELRIZIGDEFNETYTRR as substrate incubated for 40 mins followed by substrate addition measured after 4 hrs by AlphaSCREEN assay. In general terms: In Alpha technology, singlet oxygen from a donor bead excites a nearby acceptor bead.
The nature of test [7]: Inhibition of GST tagged human BCL-XL deltaC25 by surface plasmon resonance assay.
Test [8] relates to MEF. Nature of the test: Cytotoxicity against MCL-1/BAX/BAK deficient MEF cells assessed as release of cytochrome c from mitochondria by FACS analysis. The test is classed as functional, cell-based. The conditions noted are these: Mus musculus. The essentials: (§2)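 MEFs at 1.5 × 10⁵ cells/well in FMA medium with 1% FCS, 3 h rest, then compounds for 18 h (final DMSO 0.25%) beside a vehicle control. Cells permeabilized with 0.025% digitonin on ice for 5 min, then fixed in 1% paraformaldehyde. Stained with anti-cytochrome c (1:100) and a PE secondary in saponin buffer. FL2 read on 10 000 events for % cells with low cytochrome c. Four experiments; multiple unpaired t test (Holm−Sidak, α = 0.01).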

The subject of test [9] is MEF. Nature of the test: Cytotoxicity against MCL-1deficient MEF cells assessed as release of cytochrome c from mitochondria at 25 uM FACS analysis. Type of test: functional. The essentials:
as §2

The subject of test [10] is MEF. Nature of the test: Cytotoxicity against MCL deficient mouse embryonic fibroblast cells assessed as reduction in cell viability in presence of 1 % fetal calf serum measured after 24 hrs by propidium iodide staining based flow cytometric analysis. Type of test: functional. In outline:
(§3)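 MEFs (WT, MCL-1−/−, MCL-1−/−/BAX−/−/BAK−/−) seeded at 1 × 10⁴ cells/well in FMA medium with 1% FCS, 24 h before dosing. Four-point dilutions: 0.168−0.00005 μM for ABT-737, 25−3.13 μM for others; final DMSO 0.2%, duplicate wells, 24 h. Cells stained with PI, flow cytometry on 1000 events. PI-negative fraction normalized to DMSO vehicle; EC₅₀ by nonlinear regression, mean ± SEM of three experiments.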

In test [11] the test system is MEF. Kind of test: Cytotoxicity against wild type MEF cells assessed as release of cytochrome c from mitochondria FACS analysis. Type of test: functional, cell-based. The conditions noted are these: Mus musculus. The essentials:
as §2
For orientation: A flow cytometer gives signals particle by particle.

The test system of test [12] is MEF. Nature of the test: Cytotoxicity against MCL-1/BAX/BAK deficient mouse embryonic fibroblast cells assessed as reduction in cell viability in presence of 1 % fetal calf serum measured after 24 hrs propidium iodide staining based flow cytometric analysis. Type of test: functional. In outline:
as §3

Test [13] relates to MEF. Nature of the test: Cytotoxicity against MCL-1deficient MEF cells assessed as release of cytochrome c from mitochondria at 2.5 uM FACS analysis. The test is classed as functional, Mus musculus. In outline: as §2
For test [14], the system named is MEF. Kind of test: Cytotoxicity against wild type mouse embryonic fibroblast cells assessed as reduction in cell viability in presence of 1 % fetal calf serum measured after 24 hrs propidium iodide staining based flow cytometric analysis. Type of test: functional. The essentials: as §3
In another test the test system is COLO 205. Kind of test: Cytotoxicity against BCL-XL dependent human COLO205 cells assessed as reduction in cell viability measured after 48 hrs by CellTitre-Glo assay. Type of test: functional, cell-based. In outline: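 COLO205 cells (WT or BAK−/−/BAX−/−), kept in RPMI-1640 with 10% FCS, seeded at 3 × 10³ cells/well in medium with 10 or 1% FCS. Dosed one day later with six-point serial dilutions (0.0003−10 μM 1:8 for BH3 mimetics; 0.1−25 μM 1:3 for benzoylureas). Viability normalized to matched DMSO vehicle; EC₅₀ by curve fit.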

The subject of test [15] is MEF. Nature of the test: Cytotoxicity against mouse embryonic fibroblast cells assessed as reduction in cell viability in presence of 10 % fetal calf serum measured after 24 hrs propidium iodide staining based flow cytometric analysis. Type of test: functional.

From ChEMBL document CHEMBL5038579, “Structure-Guided Development of Potent Benzoylurea Inhibitors of BCL-XL and BCL-2” (J Med Chem, 2021) come the findings set out here.

SMILES strings stand for the structures. Active and inactive are the calls of the source. The rule behind the calls is not given here.

In the case of `Cc1ccc(CN(C(=O)N[C@@H](CS(=O)(=O)CC23CC4CC(CC(C4)C2)C3)C(=O)O)C(=O)c2ccc3c(c2)CCN(Cc2ccccc2-c2ccc(Cl)cc2)C3)cc1`, the IC50 (commonly the concentration at which inhibition is half-maximal) in test [1] was over 12.5 µM; in [2] it was 5.9 µM; in test [3], over 12.5 µM; in test [4], 0.04 µM; in test [5] it was 0.107 µM; in [6] it was 1.8 µM. The molecule also yielded an IC50 in [7] of 0.044 µM.

For the molecule `Cc1ccc(CN(C(=O)N[C@@H](CS(=O)(=O)CC23CC4CC(CC(C4)C2)C3)C(=O)O)C(=O)c2ccc(-c3ccccc3)cc2)cc1`, the IC50 was over 12.5 µM in [1]; 6.8 µM in test [2]; over 12.5 µM in test [3]; 0.19 µM in [4]; 9.4 µM in test [5]; 6.1 µM in test [6]. This molecule registered a concentration for half-maximal inhibition (IC50) in test [7] of 0.42 µM.

With `Cc1ccc(CN(C(=O)N[C@@H](CS(=O)(=O)Cc2ccccc2)C(=O)O)C(=O)c2ccc(-c3ccccc3)cc2)cc1`, the IC50 in test [1] was over 12.5 µM; in test [2] it was over 12.5 µM; in [3] it was over 12.5 µM; in [4], 0.59 µM; in test [5], over 12.5 µM; in [6] it was 11.6 µM. In test [7], this molecule showed an IC50 of 1.8 µM.

Regarding `Cc1ccc(CN(C(=O)N[C@@H](CS(=O)(=O)CC2CCCCC2)C(=O)O)C(=O)c2ccc(-c3ccccc3)cc2)cc1`, the IC50 in test [1] was over 12.5 µM; in test [2] it was over 12.5 µM; in [3], over 12.5 µM; in [4] it was 0.46 µM; in test [5], over 12.5 µM; in [6] it was 10 µM. For the same molecule, the IC50 in test [7] was 0.62 µM.

As for `CSC[C@H](NC(=O)N(Cc1ccc(C)cc1)C(=O)c1ccc(-c2ccccc2)cc1)C(=O)O`, the IC50 in test [4] turned out to be 13.1 µM; in test [6] it was 44 µM.

`CCCN(C(=O)N[C@@H](CSCc1ccccc1)C(=O)O)C(=O)c1ccc(-c2ccccc2)cc1`: the outcome in the test with MEF [8], with MEF [9] (Mus musculus) and with MEF [11] was inactive. For the same molecule, the EC50 (as a rule, the concentration at which the effect is half-maximal) in the test on MEF [10] is over 25 µM. The IC50 in test [4] was 31 µM; in test [6] it was 28 µM.

Consider `Cc1ccc(CN(C(=O)N[C@@H](CSCc2ccccc2)C(=O)O)C(=O)c2ccc(-c3ccccc3)cc2)cc1`, for which the results for the IC50 in test [4] and in test [6] were 0.51 µM and 7.7 µM, respectively.

As to `Cc1ccc(CN(C(=O)NCCSCc2ccccc2)C(=O)c2ccc(-c3ccccc3)cc2)cc1`, the IC50 in test [4] and in test [6] was over 100 µM throughout.

Turning to `Cc1ccc(CN(C(=O)N[C@@H](CS(=O)(=O)Cc2ccccc2)C(=O)O)C(=O)c2ccc3c(c2)CCN(Cc2ccccc2-c2ccc(Cl)cc2)C3)cc1`, the IC50 is over 12.5 µM in test [1]; over 12.5 µM in test [2]; over 12.5 µM in test [3]; 0.17 µM in [4]; 0.066 µM in test [5]; 5.3 µM in [6]. Besides, the IC50 in test [7] was 0.133 µM.

With `Cc1ccc(CN(C(=O)N[C@@H](CSCc2ccccc2)C(=O)O)C(=O)c2ccc3c(c2)CCN(Cc2ccccc2-c2ccc(Cl)cc2)C3)cc1`, the half-maximal inhibitory concentration (IC50) in [1] is 10 µM; in [2] it was 4.6 µM; in test [3], over 12.5 µM; in test [4], 0.21 µM; in [5] it was 0.152 µM; in test [6], 2 µM. This molecule also displayed an IC50 in [7] of 0.24 µM.

For the molecule `Cc1ccc(CN(C(=O)N[C@@H](COCc2ccccc2)C(=O)O)C(=O)c2ccc(-c3ccccc3)cc2)cc1`, the IC50 came out at 0.38 µM in [4] and 11.8 µM in [6].

Take `Cc1ccc(CN(C(=O)N[C@@H](CSCc2ccccc2)C(=O)O)C(=O)c2ccc(-c3cccc(-c4ccccc4-c4ccc(Cl)cc4)c3)cc2)cc1`: the results for the concentration for half-maximal inhibition (IC50) in [4] and in test [6] were 0.24 µM and 1.5 µM, respectively.

For the molecule `CN(C)CC[C@H](CSc1ccccc1)Nc1ccc(S(=O)(=O)NC(=O)c2ccc(N3CCN(Cc4ccccc4-c4ccc(Cl)cc4)CC3)cc2)cc1[N+](=O)[O-]` [ABT 737], the result in the test on MEF [12] and in the test on MEF [14] was inactive. For the same molecule, the IC50 in [1] is 0.012 µM; in [3], over 12.5 µM; in [4], 0.004 µM; in test [5] it was under 0.00025 µM; in test [6], 40 µM; in test [7], under 0.00025 µM. Moreover, in the test with MEF [10], the 50% effective concentration (EC50) was determined as 0.013 µM. In the test with MEF [13], the Activity is reported as over 90%.

As for `Cc1ccc(CN(C(=O)N[C@@H](CS(=O)(=O)CC2CCCCC2)C(=O)O)C(=O)c2ccc3c(c2)CCN(Cc2ccccc2-c2ccc(Cl)cc2)C3)cc1`, the outcome in the test on MEF [12], in the test on COLO 205, with MEF [15], in the test on MEF [8], in the test with MEF [14] and in the test with MEF [11] was inactive. For the same molecule, the 50% inhibitory concentration (IC50) in test [1] was 6.8 µM; in test [2], 4.6 µM; in test [3], over 12.5 µM; in [4], 0.04 µM; in test [5], 0.018 µM; in test [6], 1.8 µM. Besides, the midpoint of inhibition in [7], the IC50, lay at 0.041 µM. For the same molecule, the Activity in the test on MEF [9] amounted to 30%. For the same molecule, the EC50 in the test on MEF [10] was determined as 19.2 µM.

Regarding `Cc1ccc(CN(C(=O)N[C@@H](CCCc2ccccc2)C(=O)O)C(=O)c2ccc(-c3ccccc3)cc2)cc1`, the IC50 in test [4] turned out to be 1.09 µM; in [6], 8 µM.

For `COC(=O)[C@H](CSCc1ccccc1)NC(=O)N(Cc1ccc(C)cc1)C(=O)c1ccc(-c2ccccc2)cc1`, the IC50 in test [4] and in test [6] was over 100 µM in each case.
